# Tests used:
# [1] = Inhibition of HIV1 gp120 binding to 17b antibody by SPR competition binding assay; set-up: species or system Human immunodeficiency virus 1
# [2] = Inhibition of HIV1 gp120 binding to CD4 by SPR competition binding assay; set-up: species or system Human immunodeficiency virus 1
# [3] = Stability assessed as trypsin (unknown origin)-mediated compound degradation incubated for 5 hrs at 37 degC by HPLC and ESI-MS method; assay type: ADME; settings: human
# How it was run: (§1)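 Each peptide was incubated on its own with a single protease (trypsin or chymotrypsin) at 37 °C. Digestion was tracked by HPLC and ESI-MS for remaining intact peptide. For chymotrypsin, samples were taken after 30 min, and the cyclic peptide was also checked after 20 h and 40 h.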
# [4] = Stability assessed as chymotrypsin (unknown origin)-mediated compound degradation incubated for 30 mins at 37 degC by HPLC and ESI-MS method; assay type: ADME; settings: human, 0.5 h; how it was run: as §1
# [5] = Stability assessed as chymotrypsin (unknown origin)-mediated compound degradation incubated for 5 hrs at 37 degC by HPLC and ESI-MS method; assay type: ADME; settings: human
# How it was run: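 Each peptide incubated on its own with chymotrypsin at 37 °C. Digestion followed over time by HPLC, with ESI-MS used to check the intact peptide and its fragments. Extended sampling at 20 h and 40 h was also done.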
# [6] = Stability assessed as chymotrypsin (unknown origin)-mediated compound degradation incubated for 40 hrs at 37 degC by HPLC and ESI-MS method; assay type: ADME; settings: human; how it was run: as §1
# [7] = Stability assessed as chymotrypsin (unknown origin)-mediated compound degradation incubated for 20 hrs at 37 degC by HPLC and ESI-MS method; assay type: ADME; settings: human; how it was run: as §1
Structure (SMILES),IC50 [1],IC50 [2],further results
CC[C@@H](C)[C@H]1NC(=O)[C@@H](CC(N)=O)NC(=O)[C@@H](N)CCC(=O)NCC[C@H](C(N)=O)NC(=O)[C@@H](Cc2c[nH]c3ccccc23)NC(=O)[C@H]2C[C@@H](n3cc(CCc4ccccc4)nn3)CN2C1=O,> 20000 nM,> 20000 nM,–
CC[C@@H](C)[C@H]1NC(=O)[C@@H](CC(N)=O)NC(=O)[C@@H](N)CCC(=O)NCCCC[C@H](C(N)=O)NC(=O)[C@@H](Cc2c[nH]c3ccccc23)NC(=O)[C@H]2C[C@@H](n3cc(CCc4ccccc4)nn3)CN2C1=O,> 40000 nM,> 40000 nM,–
CC[C@@H](C)[C@@H](NC(=O)[C@@H](CC(N)=O)NC(=O)[C@@H](N)CC(=O)O)C(=O)N1C[C@H](n2cc(CCc3ccccc3)nn2)C[C@@H]1C(=O)N[C@H](Cc1c[nH]c2ccccc12)C(=O)N[C@H](CCCCN)C(N)=O,–,–,"metabolised at 5 h ([3]; trypsin, read-out: Drug degradation): 60%; Drug degradation [4]: 100%; Drug degradation [5]: 60%"
CC[C@@H](C)[C@@H](N)C(=O)N[C@H]1CCC(=O)NCCCC[C@H](C(N)=O)NC(=O)[C@@H](Cc2c[nH]c3ccccc23)NC(=O)[C@H]2C[C@@H](n3cc(CCc4ccccc4)nn3)CN2C(=O)[C@@H]([C@H](C)CC)NC(=O)[C@@H](CC(N)=O)NC1=O,269 nM,138 nM,–
CC[C@@H](C)[C@H]1NC(=O)[C@@H](CC(N)=O)NC(=O)[C@@H](N)CC(=O)NCCCC[C@H](C(N)=O)NC(=O)[C@@H](Cc2c[nH]c3ccccc23)NC(=O)[C@H]2C[C@@H](n3cc(CCc4ccccc4)nn3)CN2C1=O,96 nM,85 nM,Stability ([3]; 5 h): Stable; Stability [4]: Stable; Stability [5]: Stable; Stability [6]: Stable; Stability [7]: Stable
CC[C@@H](C)[C@H]1NC(=O)[C@@H](CC(N)=O)NC(=O)[C@@H](N)CC(=O)NCCC[C@H](C(N)=O)NC(=O)[C@@H](Cc2c[nH]c3ccccc23)NC(=O)[C@H]2C[C@@H](n3cc(CCc4ccccc4)nn3)CN2C1=O,3900 nM,5700 nM,–
CC[C@@H](C)[C@H]1NC(=O)[C@@H](CC(N)=O)NC(=O)[C@@H](N)CC(=O)NCC[C@H](C(N)=O)NC(=O)[C@@H](Cc2c[nH]c3ccccc23)NC(=O)[C@H]2C[C@@H](n3cc(CCc4ccccc4)nn3)CN2C1=O,400 nM,500 nM,–

# Reference: ChEMBL document CHEMBL3616414, “Macrocyclic Envelope Glycoprotein Antagonists that Irreversibly Inactivate HIV-1 before Host Cell Encounter” (J Med Chem, 2015)
